Experimental data of several laboratories.
Protocols differ between the studies behind these lines.
Target: Serine/threonine-protein kinase Nek3 (NEK3, Homo sapiens, UniProt P51956)
Residues used in one study (P51956 1-506): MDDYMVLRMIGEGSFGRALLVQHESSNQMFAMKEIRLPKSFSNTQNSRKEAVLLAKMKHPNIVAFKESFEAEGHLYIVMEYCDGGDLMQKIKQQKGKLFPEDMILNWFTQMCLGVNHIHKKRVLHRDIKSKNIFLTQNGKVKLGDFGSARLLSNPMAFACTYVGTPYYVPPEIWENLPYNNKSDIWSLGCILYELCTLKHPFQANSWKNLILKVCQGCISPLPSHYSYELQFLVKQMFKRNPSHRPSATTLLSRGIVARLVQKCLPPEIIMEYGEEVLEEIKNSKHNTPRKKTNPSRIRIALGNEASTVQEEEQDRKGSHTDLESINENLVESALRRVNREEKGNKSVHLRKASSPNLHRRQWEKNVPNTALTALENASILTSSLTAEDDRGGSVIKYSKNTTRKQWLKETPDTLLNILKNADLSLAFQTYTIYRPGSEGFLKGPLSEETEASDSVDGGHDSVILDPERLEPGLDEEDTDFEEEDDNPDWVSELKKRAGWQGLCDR

Structure (SMILES)	read-out	mode	technique	tested at	endpoint	value
Nc1ncnc2occ(-c3ccc(NC(=O)Nc4cc(C(F)(F)F)ccc4F)cc3)c12	cell-free assay	inhibitor		20 µM	remaining signal	63%
COc1cccc2c(NCc3ccccc3)nc(-n3c(N)nc4ccccc43)nc12	target engagement in cells	inhibitor	chemoproteomics	20 mM	inhibition	2.9%
O=C(Nc1cnn(-c2csc(C(=O)NC3COC3)c2)c1)Nc1ccccc1Cl	enzyme activity	inhibitor		5 µM	remaining activity	103%
Nc1c(C(=O)NCc2ccc(C(=O)NCCCC3CCCCC3)cc2)cnn1-c1ccccc1	cell-free assay		competition with immobilised ligand	0.1 µM	remaining binding	100%
CC(C)(C)c1nc2c(s1)c1nc(N)ncc1c1ccc(NS(=O)(=O)c3c(F)cccc3F)c(F)c12	enzyme activity	inhibitor	radiometric	1 µM	remaining activity	118%
CNC(=O)c1cc(Oc2ccc(NC(=O)Nc3ccc(Cl)c(C(F)(F)F)c3)cc2)ccn1	cell-free assay			0.5 µM	remaining signal	97.2%
CN(C)C(=O)Cn1cc(-c2nc([C@@](C)(c3ccc(-c4cnc(N)nc4)cc3)C3CC3)no2)cn1	cell-free assay		competition with immobilised ligand	1 µM	remaining binding	87%
O=C(Nc1cnn(-c2csc(C(=O)NC3COC3)c2)c1)Nc1c(F)cccc1Cl	enzyme activity	inhibitor		5 µM	remaining activity	87.2%
CC(C)(O)[C@H]1CC[C@H](Nc2ccc3ncc(-c4cccc(C(F)(F)F)c4)n3n2)CC1	enzyme activity	inhibitor		1 µM	remaining activity	91%
Cc1ccc(NC(=O)c2ccc(C)c(C(F)(F)F)c2)cc1C#Cc1nn(C2CCC(O)CC2)c2ncnc(N)c12 (stereo not shown)	cell-free assay			10 µM	remaining signal	102%
Cn1cnc(Br)c1C1=CN(c2ncnc3[nH]cnc23)CCS1	enzyme activity	inhibitor	radiometric	2 µM	inhibition	79.9%
CO[C@@H](C)c1c(Nc2ccc([C@@H](N(C)C(=O)C3CCS(=O)(=O)CC3)C(F)(F)F)cc2)cnc2cc(Cl)nn12	cell-free assay		competition with immobilised ligand	1 µM	remaining binding	61%
CCN(CC)c1ccc(C2=NNC(=O)CC2C)cc1[N+](=O)[O-] (stereo not shown)	enzyme activity	inhibitor		10 µM	remaining activity	90%
C[C@H](c1ccnc(Nc2nc3ccc(-c4cc(N(C)C)ncn4)cc3[nH]2)c1)N1CCN(C(=O)CC(F)(F)F)CC1	cell-free assay		competition with immobilised ligand	0.1 µM	remaining binding	100%
CCN(CC)CCNC(=O)c1c(C)[nH]c(/C=C2\C(=O)Nc3ccc(F)cc32)c1C	cell-free assay			0.5 µM	remaining signal	91.6%
CNCc1ccccc1-c1csc([C@@H](C)Nc2nc(C)nc3cc(OC)c(OC)cc23)c1	cell-free assay		competition with immobilised ligand	1 µM	remaining binding	100%
c1ccc(CNc2nc(N3CCOc4ccccc43)nc3c2CCCC3)cc1	target engagement in cells	inhibitor	chemoproteomics	20 mM	inhibition	5.9%
Nc1cnc(N2CCc3cc(S(=O)(=O)Nc4c(F)cc(Cl)cc4F)cc(N4CCCC4=O)c32)nc1	cell-free assay		competition with immobilised ligand	1 µM	remaining binding	100%
Cc1ccc(Nc2nccc(N(C)c3ccc4c(C)n(C)nc4c3)n2)cc1S(N)(=O)=O	enzyme activity	inhibitor		0.5 µM	remaining activity	94.2%
